For two molecules, IC50 and Apoptosis results are on record in ChEMBL document CHEMBL1136723, “A novel atypical retinoid endowed with proapoptotic and antitumor activity” (J Med Chem, 2003).

The test system of assay [1] is A-431. The experiment in a line: Antiproliferative effect of compound on A431 cell line expressing mutant p53. Format: functional, cell-based. To be noted: Homo sapiens. Put shortly:
(§1)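 Human tumor cell lines exposed to drug for 72 h. Growth was measured by cell counting. IC50, the concentration giving 50% inhibition of cell growth, was read from dose–response curves.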

The subject of assay [2] is DU-145. The experiment in a line: Antiproliferative effect of compound on DU145 cell line expressing mutant p53. Format: functional, cell-based. To be noted: Homo sapiens. Put shortly:
as §1

The subject of assay [3] is GBM. Put plainly: Antiproliferative effect of compound on GBM cell line expressing mutant p53. Format: functional, cell-based. The settings on record: Homo sapiens. In outline:
as §1

Assay [4] deals with NCI-H460. The experiment in a line: Antiproliferative effect of compound on H460 cell line expressing wild-type p53. The settings on record: Homo sapiens. Format: functional, cell-based. In outline:
as §1

The subject of assay [5] is HCT-116. The experiment in a line: Antiproliferative effect of compound on HCT116 cell line expressing wild-type p53. Format: functional, cell-based. The settings on record: Homo sapiens. Put shortly: as §1
In assay [6] the test system is DU-145. The experiment in a line: (§2) Apoptosis was determined my morphological analysis of propidium-iodide-stained cells following 48 hr exposure to IC80 (0.5 uM), value expressed as percentage of apoptotic cells versus total cell number. Format: functional, Homo sapiens.
Assay [7] concerns IGROV-1. The assay is described as §2. Format: functional, Homo sapiens.
Assay [8] concerns DU-145. Put plainly: (§3) Apoptosis was determined my morphological analysis of propidium-iodide-stained cells following 72 hr exposure to IC80 (0.5 uM), value expressed as percentage of apoptotic cells versus total cell number. Format: functional, Homo sapiens.
For assay [9], the system named is IGROV-1. The description is as §3. Format: functional, Homo sapiens.
Assay [10] concerns IGROV-1. The experiment in a line: Antiproliferative effect of compound on IGROV-1 cell line expressing wild-type p53. Format: functional, cell-based. To be noted: Homo sapiens. Put shortly:
as §1

The test system of assay [11] is DU-145. The experiment in a line: (§4) Apoptosis was determined my morphological analysis of propidium-iodide-stained cells following 24 hr exposure to IC80 (0.5 uM), value expressed as percentage of apoptotic cells versus total cell number. Format: functional, Homo sapiens.
Assay [12] relates to IGROV-1. The assay is described as §4. Format: functional, Homo sapiens.
Assay [13] concerns LNCaP. Put plainly: Antiproliferative effect of compound on LNcaP cell line expressing wild-type p53. Format: functional, cell-based. To be noted: Homo sapiens. In outline: as §1
The subject of assay [14] is Me665/2/21. Put plainly: Antiproliferative effect of compound on Me665/2/21 cell line expressing mutant p53. Format: functional, cell-based. To be noted: Homo sapiens. Put shortly: as §1
Assay [15] relates to PC-3. The experiment in a line: Antiproliferative effect of compound on PC3 cell line. To be noted: Homo sapiens. Format: functional, cell-based. Put shortly:
as §1

Assay [16] concerns SAOS-2. The experiment in a line: Antiproliferative effect of compound on SAOS cell line. To be noted: Homo sapiens. Format: functional, cell-based. Put shortly: as §1
The subject of assay [17] is U2OS. Put plainly: Antiproliferative effect of compound on U2OS cell line expressing wild-type p53. Format: functional, cell-based. The settings on record: Homo sapiens. Put shortly:
as §1

In assay [18] the test system is LoVo. The experiment in a line: Antiproliferative effect of compound on LoVo cell line expressing wild-type p53. Format: functional, cell-based. To be noted: Homo sapiens. Put shortly: as §1
Assay [19] deals with A2780. The experiment in a line: Antiproliferative effect of compound on A2780/DX cell line. The settings on record: Homo sapiens. Format: functional, cell-based. In outline:
as §1

SMILES strings stand for the structures.

In general, IC50 refers to the midpoint of a concentration-inhibition curve. A high value points to lower potency. On to `O=C(O)c1ccc2cc(-c3ccc(O)c(C45CC6CC(CC(C6)C4)C5)c3)ccc2c1` [O-DEMETHYLATED ADAPALENE], for which the IC50 was 0.51 µM in assay [1]; 0.28 µM in [2]; 0.55 µM in assay [3]; 0.43 µM in [4]; 0.68 µM in assay [5]; 0.35 µM in [10]. The IC50 in assay [13] was 0.32 µM; in assay [14], 0.42 µM; in assay [15], 0.43 µM; in assay [16], 0.67 µM; in [17], 0.44 µM; in [18], 0.49 µM. The Apoptosis in assay [6] is recorded as 33%; in assay [7] it was 15%; in [8] it was 30%; in assay [9], 38%; in assay [11], 16%; in [12], 22%.

Turning to `O=C(O)/C=C/c1ccc(-c2ccc(O)c(C34CC5CC(CC(C5)C3)C4)c2)cc1` [ADAROTENE], the IC50 stood at 0.1 µM in assay [19]; 0.25 µM in assay [1]; 0.1 µM in assay [2]; 0.18 µM in assay [3]; 0.19 µM in assay [4]; 0.32 µM in assay [5]. The IC50 in assay [10] is 0.23 µM; in assay [13], 0.12 µM; in assay [14] it was 0.25 µM; in assay [15], 0.21 µM; in assay [16] it was 0.25 µM; in [17], 0.26 µM. In assay [18], this molecule registered an IC50 of 0.15 µM. Also, the Apoptosis in assay [6] is 44%; in assay [7], 46%; in [8], 50%; in assay [9] it was 44%; in assay [11], 24%; in assay [12], 42%.
